Data on five compounds can be found in ChEMBL document CHEMBL1154463, “Synthesis and induction of G0-G1 phase arrest with apoptosis of 3,5-dimethyl-6-phenyl-8-(trifluoromethyl)-5,6-dihydropyrazolo[3,4-f][1,2,3,5]tetrazepin-4(3H)-one” (Eur J Med Chem, 2008).

The subject of assay [1] is HL-60. The assay is described as follows: Induction of apoptosis in human HL60 cells after 48 hrs. Conditions: HL-60, 48 h. The class given is functional, cell-based. Put shortly:
(§1)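 Cells exposed 48 h to a range of concentrations, then 2 × 10⁵ cells pelleted (300 × g) and stained with acridine orange and ethidium bromide ([…]). Read by fluorescence microscopy under oil immersion. Apoptosis scored by perinuclear chromatin condensation and apoptotic bodies, counting ≥300 cells. AC50 = concentration giving 50% apoptotic cells. Bars: SE.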

The subject of assay [2] is HL-60. The assay can be described thus: Induction of apoptosis in multidrug resistant human HL60 cells after 48 hrs. Conditions: HL-60, 48 h. The class given is functional, cell-based. Put shortly:
as §1

Assay [3] has as its system HL-60. The assay can be described thus: human HL60 cells after 48 hrs. The settings on record: HL-60, 48 h.
Assay [4] deals with K562. The assay can be described thus: Induction of apoptosis in human K562 cells after 48 hrs. The class given is functional, cell-based. The settings on record: K562, 48 h.
In assay [5] the test system is HL-60. The assay can be described thus: Cytotoxicity against human HL60 cells after 48 hrs by trypan blue exclusion method. The assay is classed as functional, cell-based. The settings on record: HL-60, 48 h. The procedure, abridged:
(§2)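 2 × 10⁵ cells in 1 ml complete medium treated with a range of concentrations, added as freshly prepared DMSO solution (final DMSO ≤0.3% v/v), for 48 h. Viable cells counted and expressed as percent of untreated control proliferation; IC50 = concentration inhibiting 50% of growth, from 48 h exposure. Bars: SE.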

Assay [6] concerns HL-60. The assay is described as follows: Cytotoxicity against multidrug-resistant human HL60 cells after 48 hrs by trypan blue exclusion method. The class given is functional, cell-based. The settings on record: HL-60, 48 h. Put shortly: as §2
Assay [7] has as its system K562. The assay is described as follows: Cytotoxicity against human K562 cells after 48 hrs by trypan blue exclusion method. The assay is classed as functional, cell-based. The settings on record: K562, 48 h. Put shortly: as §2
Assay [8] has as its system K562. The assay can be described thus: Cytotoxicity against imatinib mesylate-resistant human K562 cells after 48 hrs by trypan blue exclusion method. The class given is functional, cell-based. The settings on record: K562, 48 h. The procedure, abridged:
as §2

Assay [9] relates to K562. The assay is described as follows: Induction of apoptosis in imatinib mesylate-resistant human K562 cells after 48 hrs. The class given is functional, cell-based. The procedure, abridged:
as §1

The subject of assay [10] is K562. The assay is described as follows: Cell cycle arrest in human K562 cells assessed as accumulation at GO-G1 phase after 24 hrs by flow cytometry. The assay is classed as functional, cell-based. The procedure, abridged: (§3)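 K562 cells cultured 24 h and 48 h without compound or at 25, 50 or […] (unit as printed). Cells washed in ice-cold PBS, resuspended at 10⁶/ml in hypotonic propidium iodide ([…])/0.03% v/v NP-40 in 0.1% sodium citrate for 30 min. DNA content read by flow cytometry as single-parameter histograms; G0–G1 and sub-G0–G1 fractions taken as percent of cells.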
A general note: Flow cytometry measures light scatter and fluorescence of single cells or particles in a stream.

Assay [11] relates to K562. The assay is described as follows: Induction of apoptosis in human K562 cells assessed as accumulation at sub GO-G1 phase accumulation after 24 hrs by flow cytometry. The class given is functional, cell-based. Put shortly:
as §3

For assay [12], the system named is K562. The assay can be described thus: Cell cycle arrest in human K562 cells assessed as accumulation at GO-G1 phase at 50 uM after 24 hrs by flow cytometry. The assay is classed as functional. Put shortly:
as §3

Assay [13] concerns K562. The assay is described as follows: Cell cycle arrest in human K562 cells assessed as accumulation at GO-G1 phase at 50 uM after 48 hrs by flow cytometry. The class given is functional. The procedure, abridged:
as §3

Assay [14] has as its system K562. The assay is described as follows: Induction of apoptosis in human K562 cells assessed as accumulation at sub GO-G1 phase accumulation at 50 uM after 24 hrs by flow cytometry. The assay is classed as functional. The procedure, abridged: as §3
For assay [15], the system named is K562. The assay can be described thus: Induction of apoptosis in human K562 cells assessed as accumulation at sub GO-G1 phase accumulation at 50 uM after 48 hrs by flow cytometry. The assay is classed as functional. The procedure, abridged:
as §3

Structures can show the parent of a compound that is named as a salt. Calls of active or inactive are those of the source. No cut-off for these calls is given here. Bounds are passed on as bounds.

Broadly, the AC50 is the midpoint of the concentration-response curve, whichever way the signal moves. A higher AC50 goes with activity only at high concentration. In the case of `COc1cc([C@@H]2c3cc4c(cc3[C@@H](O[C@@H]3O[C@@H]5CO[C@@H](C)O[C@H]5[C@H](O)[C@H]3O)[C@H]3COC(=O)[C@H]23)OCO4)cc(OC)c1O` [ETOPOSIDE], the AC50 in the assay on HL-60 [1] was 0.4 µM; in the assay with HL-60 [2] it was above 400 µM.

For the compound `COc1cccc2c1C(=O)c1c(O)c3c(c(O)c1C2=O)C[C@@](O)(C(C)=O)C[C@@H]3O[C@H]1C[C@H](N)[C@H](O)[C@H](C)O1` [DAUNORUBICIN], the AC50 was found to be 38 µM in the assay with HL-60 [2] and 0.1 µM in the assay on HL-60 [3].

In the assay on K562 [4], `Cc1ccc(NC(=O)c2ccc(CN3CCN(C)CC3)cc2)cc1Nc1nccc(-c2cccnc2)n1` [IMATINIB MESYLATE] showed an AC50 of 62 µM. That is a double-digit micromolar value.

One may read the IC50 as the concentration at which inhibition is half-maximal. For `CN1N=Nc2c(C(F)(F)F)nn(-c3ccccc3)c2N(C)C1=O`, the IC50 in the assay with HL-60 [5] came to 21 µM; in the assay on HL-60 [6], 30 µM; in the assay on K562 [7], 40 µM; in the assay on K562 [8], 38 µM. Besides, the AC50 in the assay on HL-60 [1] was 36 µM; with HL-60 [2] it was 38 µM; in the assay on K562 [4] it was 57 µM; in the assay with K562 [9] (K562, 48 h) it was 62 µM. For the same compound, the Activity entry in the assay with K562 [10] is “Dose-dependent effect”; in the assay with K562 [12], 60.7%; with K562 [13] it was 28.7%; with K562 [14], 5%; in the assay on K562 [15], 52.2%. Moreover, in the assay on K562 [11], the result was inactive.

As to `CS(=O)(=O)OCCCCOS(C)(=O)=O`, the result with K562 [9] was Active.
